# Published values of several laboratories.
# Lines come from different studies, so protocols differ.
Compound,tested on,test,test system,conditions,quantity,result
CC(C)(C)[C@H](NC(=O)[C@H](CCONC(=N)N)NC(=O)Cc1ccc(CNC(=N)N)cc1)C(=O)N[C@@H](CCONC(=N)N)C(=O)NCc1ccc(C(=N)N)cc1,,,"male Sprague-Dawley rat, plasma","intravenous, 1 mg/kg",AUC(0-t),2.09 µg·h/mL
CCCCCCCCCCCC(=O)NC(C)(C)C(=O)N1CCC[C@H]1C(=O)NC(C)(C)C(=O)NC(C)(C)C(=O)N1CCC[C@H]1C(=O)NC(C)(C)C(=O)NC(C)(C)C(=O)N1CCC[C@H]1C(=O)N[C@@H](C)C(=O)NC(C)(C)C(=O)NCCC(=O)N[C@@H](C)C(=O)NC(C)(C)C(=O)NC(C)(C)C(=O)NCCC(=O)NC(C)(C)C(=O)NC(C)(C)C(=O)NC(C)(C)C(=O)N[C@@H](C)C(=O)NCCC(=O)O,HCT-116,"cell growth or viability, MTT",,24 h,IC50,1 µM
COC(=O)C(NC(=O)c1cn(CCCCCF)c2ccccc12)C(C)(C)C (centres unmarked),,,"male Sprague-Dawley rat, plasma","subcutaneous, 200 µg/kg",AUC(0-t),0.0377 µg·h/mL
N=c1c2c(-c3ccccc3)c(-c3ccccc3)n(Cc3ccccc3)c2ncn1[C@H]1CC[C@H](O)CC1,,,"female minipig, plasma","oral, 2.5 mg/kg, single dose",Cmax,0.785 µg/mL
CC[C@@H]1CN2CCc3c([nH]c4cccc(OC)c34)[C@H]2C[C@@H]1/C(=C\OC)C(=O)OC,,,Caco-2,pH 7.4,Papp A→B,14.2 cm/s
O=c1c(O[C@@H]2O[C@H](CO)[C@@H](O)[C@H](O)[C@H]2O)c(-c2ccc(O)cc2)oc2cc(O)cc(O)c12,HCT-116,"cell growth or viability, WST-1",,,IC50,36.6 µM
O=C([O-])C(=O)[O-].[NH-][C@@H]1CCCC[C@H]1[NH-].[Pt+4] (relative stereo),,,"rat, plasma","intravenous, 5 mg/kg",AUC(0-inf),2.54 µg·h/mL
O=C(Nc1ccc2c(c1)B(O)OC2)c1ccc(Oc2ccccc2)cc1,,,PAMPA,"200 µM, 5 h, pH 7.4",Papp,8.2 nm/s
Cl.Cl.O=C(CCN1CCCCC1)c1ccc(-c2ccc(C(=O)CCN3CCCCC3)cc2)cc1,,,"Sprague-Dawley rat, plasma","oral, 100 mg/kg",AUC(0-t),0.978 µg·h/mL
OC[C@@H](O)[C@@H](O)[C@H](O)[C@H](O)CO,,,Caco-2,,Papp A→B,2.49 nm/s
CN(C)C(=O)Oc1cc(OC(=O)N(C)C)cc(-c2cc3ccc(O)cc3o2)c1,,,"male rat, plasma","intravenous, 5 mg/kg",AUC(0-t),0.589 µg·h/mL
